Assay results from ChEMBL document CHEMBL3232876, “Novel R-(+)-limonene-based thiosemicarbazones and their antitumor activity against human tumor cell lines” (Eur J Med Chem, 2014).
Calls of active or inactive are those of the source. The rule behind the calls is not given here.

Tested on: not listed separately
Assay: Growth inhibition of human NCI-ADR-RES cells after 48 hrs by sulforhodamine B assay
Format: functional
Conditions: not given
Outline: (§1)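 Tumour lines from NCI and Vero from the Rio de Janeiro Cell Bank, grown in RPMI 1640 with 5% fetal bovine serum, with penicillin:streptomycin added to experimental cultures. Each compound was tested at four 10-fold dilutions; sulforhodamine B staining at time zero and 48 h. Proliferation was calculated against T0 and drug-free controls, and GI50 came from sigmoidal regression of the concentration-response curves. Representative experiment in triplicate.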

| Structure (SMILES) | GI50 [µM] | TGI [µM] |
| --- | --- | --- |
| COc1ccc(/C=N/NC(=S)NC(C)(C)[C@H]2CC=C(C)CC2)cc1 | 43.8 | 50.4 |
| CC1=CC[C@H](C(C)(C)NC(=S)N/N=C/c2ccc(N(C)C)cc2)CC1 | > 100 | > 100 |
| CC1=CC[C@H](C(C)(C)NC(=S)N/N=C/c2ccccc2O)CC1 | 3.7 | 10.9 |
| CC1=CC[C@H](C(C)(C)NC(=S)N/N=C/c2ccccc2)CC1 | > 100 | > 100 |

Tested on: HT-29
Assay: Growth inhibition of human HT-29 cells after 48 hrs by sulforhodamine B assay
Format: functional
Conditions: HT-29, 48 h
Outline: as §1

| Structure (SMILES) | GI50 [µM] | TGI [µM] |
| --- | --- | --- |
| COc1ccc(/C=N/NC(=S)NC(C)(C)[C@H]2CC=C(C)CC2)cc1 | 8.4 | 33.6 |
| CC1=CC[C@H](C(C)(C)NC(=S)N/N=C/c2ccc(N(C)C)cc2)CC1 | 46.5 | > 100 |
| CC1=CC[C@H](C(C)(C)NC(=S)N/N=C/c2ccccc2O)CC1 | 10.9 | 16.6 |
| CC1=CC[C@H](C(C)(C)NC(=S)N/N=C/c2ccccc2)CC1 | 8.8 | 22.2 |

Tested on: MCF7
Assay: Growth inhibition of human MCF7 cells after 48 hrs by sulforhodamine B assay
Format: functional
Conditions: MCF7, 48 h
Outline: as §1

| Structure (SMILES) | GI50 [µM] | TGI [µM] |
| --- | --- | --- |
| COc1ccc(/C=N/NC(=S)NC(C)(C)[C@H]2CC=C(C)CC2)cc1 | 31.2 | 37.7 |
| CC1=CC[C@H](C(C)(C)NC(=S)N/N=C/c2ccc(N(C)C)cc2)CC1 | 26.8 | > 100 |
| CC1=CC[C@H](C(C)(C)NC(=S)N/N=C/c2ccccc2O)CC1 | 2.2 | 17.5 |
| CC1=CC[C@H](C(C)(C)NC(=S)N/N=C/c2ccccc2)CC1 | 8.4 | 84.4 |

Tested on: not listed separately
Assay: Growth inhibition of human UACC62 cells after 48 hrs by sulforhodamine B assay
Format: functional
Conditions: UACC-62, 48 h
Outline: as §1

| Structure (SMILES) | GI50 [µM] | TGI [µM] |
| --- | --- | --- |
| COc1ccc(/C=N/NC(=S)NC(C)(C)[C@H]2CC=C(C)CC2)cc1 | 13.3 | 70.4 |
| CC1=CC[C@H](C(C)(C)NC(=S)N/N=C/c2ccc(N(C)C)cc2)CC1 | 45.1 | > 100 |
| CC1=CC[C@H](C(C)(C)NC(=S)N/N=C/c2ccccc2O)CC1 | 2.8 | 10.8 |
| CC1=CC[C@H](C(C)(C)NC(=S)N/N=C/c2ccccc2)CC1 | 31.6 | > 100 |

Tested on: NCI-H460
Assay: Growth inhibition of human NCI-H460 cells after 48 hrs by sulforhodamine B assay
Format: functional
Conditions: NCI-H460, 48 h
Outline: as §1

| Structure (SMILES) | GI50 [µM] | TGI [µM] |
| --- | --- | --- |
| COc1ccc(/C=N/NC(=S)NC(C)(C)[C@H]2CC=C(C)CC2)cc1 | 22.5 | 47.8 |
| CC1=CC[C@H](C(C)(C)NC(=S)N/N=C/c2ccc(N(C)C)cc2)CC1 | 53.4 | > 100 |
| CC1=CC[C@H](C(C)(C)NC(=S)N/N=C/c2ccccc2O)CC1 | 1.9 | 8.4 |
| CC1=CC[C@H](C(C)(C)NC(=S)N/N=C/c2ccccc2)CC1 | 13 | 53.9 |

Tested on: U-251
Assay: Growth inhibition of human U251 cells after 48 hrs by sulforhodamine B assay
Format: functional
Conditions: U-251, 48 h
Outline: as §1

| Structure (SMILES) | GI50 [µM] | TGI [µM] |
| --- | --- | --- |
| COc1ccc(/C=N/NC(=S)NC(C)(C)[C@H]2CC=C(C)CC2)cc1 | 11.4 | 71.9 |
| CC1=CC[C@H](C(C)(C)NC(=S)N/N=C/c2ccc(N(C)C)cc2)CC1 | 57.7 | > 100 |
| CC1=CC[C@H](C(C)(C)NC(=S)N/N=C/c2ccccc2O)CC1 | 6.4 | 10.6 |
| CC1=CC[C@H](C(C)(C)NC(=S)N/N=C/c2ccccc2)CC1 | 26.3 | 71.4 |

Tested on: Vero
Assay: (§2) Growth inhibition of African green monkey Vero cells after 48 hrs by sulforhodamine B assay
Format: cell-based
Conditions: chlorocebus sabaeus, vero, 48 h
Outline: as §1

| Structure (SMILES) | TGI [µM] |
| --- | --- |
| COc1ccc(/C=N/NC(=S)NC(C)(C)[C@H]2CC=C(C)CC2)cc1 | 70.1 |
| CC1=CC[C@H](C(C)(C)NC(=S)N/N=C/c2ccc(N(C)C)cc2)CC1 | > 100 |
| CC1=CC[C@H](C(C)(C)NC(=S)N/N=C/c2ccccc2O)CC1 | 11.2 |
| CC1=CC[C@H](C(C)(C)NC(=S)N/N=C/c2ccccc2)CC1 | > 100 |

Tested on: not listed separately
Assay: as §2
Format: cell-based
Conditions: chlorocebus sabaeus, Vero cells
Outline: as §1

| Structure (SMILES) | GI50 at 48 h [µM] |
| --- | --- |
| COc1ccc(/C=N/NC(=S)NC(C)(C)[C@H]2CC=C(C)CC2)cc1 | 12.2 |
| CC1=CC[C@H](C(C)(C)NC(=S)N/N=C/c2ccc(N(C)C)cc2)CC1 | 75.6 |
| CC1=CC[C@H](C(C)(C)NC(=S)N/N=C/c2ccccc2O)CC1 | 3.1 |
| CC1=CC[C@H](C(C)(C)NC(=S)N/N=C/c2ccccc2)CC1 | 20.5 |

Tested on: not listed separately
Assay: Ratio of compound GI50 to paclitaxel GI50 for African green monkey Vero cells
Format: ADME, cell-based
Conditions: chlorocebus sabaeus, read-out: RatioGI50

| Structure (SMILES) | selectivity ratio |
| --- | --- |
| CC1=CC[C@H](C(C)(C)NC(=S)N/N=C/c2ccccc2O)CC1 | 100 |

Tested on: K562
Assay: Growth inhibition of human K562 cells after 48 hrs by sulforhodamine B assay
Format: functional
Conditions: K562, 48 h
Outline: as §1

| Structure (SMILES) | GI50 [µM] | TGI [µM] |
| --- | --- | --- |
| COc1ccc(/C=N/NC(=S)NC(C)(C)[C@H]2CC=C(C)CC2)cc1 | 1.5 | 30.7 |
| CC1=CC[C@H](C(C)(C)NC(=S)N/N=C/c2ccc(N(C)C)cc2)CC1 | 22.6 | > 100 |
| CC1=CC[C@H](C(C)(C)NC(=S)N/N=C/c2ccccc2O)CC1 | 0.8 | > 100 |
| CC1=CC[C@H](C(C)(C)NC(=S)N/N=C/c2ccccc2)CC1 | 6.3 | 47.6 |

Tested on: not listed separately
Assay: Growth inhibition of human OVCAR3 cells after 48 hrs by sulforhodamine B assay
Format: functional
Conditions: OVCAR-3, 48 h
Outline: as §1

| Structure (SMILES) | GI50 [µM] | TGI [µM] |
| --- | --- | --- |
| COc1ccc(/C=N/NC(=S)NC(C)(C)[C@H]2CC=C(C)CC2)cc1 | 7.9 | 21.2 |
| CC1=CC[C@H](C(C)(C)NC(=S)N/N=C/c2ccc(N(C)C)cc2)CC1 | > 100 | > 100 |
| CC1=CC[C@H](C(C)(C)NC(=S)N/N=C/c2ccccc2O)CC1 | 5.5 | 11.8 |
| CC1=CC[C@H](C(C)(C)NC(=S)N/N=C/c2ccccc2)CC1 | 8.7 | 20.6 |

Tested on: 786-0
Assay: Growth inhibition of human 786-0 cells after 48 hrs by sulforhodamine B assay
Format: functional
Conditions: 786-0, 48 h
Outline: as §1

| Structure (SMILES) | GI50 [µM] | TGI [µM] |
| --- | --- | --- |
| COc1ccc(/C=N/NC(=S)NC(C)(C)[C@H]2CC=C(C)CC2)cc1 | 8.9 | 29.6 |
| CC1=CC[C@H](C(C)(C)NC(=S)N/N=C/c2ccc(N(C)C)cc2)CC1 | 87 | > 100 |
| CC1=CC[C@H](C(C)(C)NC(=S)N/N=C/c2ccccc2O)CC1 | 4.6 | 12.1 |
| CC1=CC[C@H](C(C)(C)NC(=S)N/N=C/c2ccccc2)CC1 | 9.9 | 67 |

Tested on: PC-3
Assay: Growth inhibition of human PC3 cells after 48 hrs by sulforhodamine B assay
Format: functional
Conditions: PC-3, 48 h
Outline: as §1

| Structure (SMILES) | GI50 [µM] | TGI [µM] |
| --- | --- | --- |
| COc1ccc(/C=N/NC(=S)NC(C)(C)[C@H]2CC=C(C)CC2)cc1 | < 0.04 | 1.2 |
| CC1=CC[C@H](C(C)(C)NC(=S)N/N=C/c2ccc(N(C)C)cc2)CC1 | < 0.04 | < 0.7 |
| CC1=CC[C@H](C(C)(C)NC(=S)N/N=C/c2ccccc2O)CC1 | < 0.04 | 0.9 |
| CC1=CC[C@H](C(C)(C)NC(=S)N/N=C/c2ccccc2)CC1 | 1.3 | 5.7 |

Tested on: PC-3
Assay: Cytotoxicity against human PC3 cells assessed as cell death after 48 hrs by sulforhodamine B assay
Format: functional
Conditions: not given
Outline: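 NCI-supplied tumour cells in RPMI 1640 with 5% fetal bovine serum; experimental cultures also had penicillin:streptomycin. Cells were exposed for 48 h to four 10-fold concentrations (0.25 to 250 […]), with readings at time zero and at 48 h. LC50 (concentration giving 50% cell death) came from sigmoidal regression of concentration–response curves.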

| Structure (SMILES) | Activity |
| --- | --- |
| COc1ccc(/C=N/NC(=S)NC(C)(C)[C@H]2CC=C(C)CC2)cc1 | Active |
| CC1=CC[C@H](C(C)(C)NC(=S)N/N=C/c2ccc(N(C)C)cc2)CC1 | Active |
| CC1=CC[C@H](C(C)(C)NC(=S)N/N=C/c2ccccc2)CC1 | Active |

Same assay, conditions: PC-3, 48 h, read-out: LC50 (the source's name)

| Structure (SMILES) | CC50 [µM] |
| --- | --- |
| CC1=CC[C@H](C(C)(C)NC(=S)N/N=C/c2ccccc2O)CC1 | 12.3 |
